According to the EternaBench riboswitch data:

System: MS2 coat protein
Assay: apparent Kd, MS2 coat protein; higher = weaker binding; RNA-MaP array; FMN 200 µM where present
In short: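 Designs were transcribed by stalled E. coli RNA polymerase on Illumina sequencing-chip clusters. They were titrated with SNAP-549-labelled MS2 coat protein from 0.7 or 1.5 nM, doubling to 3 µM, in 100 mM Tris-HCl pH 7.5, 80 mM KCl, 4 mM MgCl2, BSA, DTT, yeast tRNA and Tween-20, without and then with constant ligand. The apparent Kd is the median of filtered per-cluster fits after normalisation of green signal to red-channel RNA signal and control-cluster median Fmax.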

[1] = designed as: OFF switch for flavin mononucleotide, no ligand
[2] = ligand present: flavin mononucleotide, designed as: OFF switch for flavin mononucleotide
[3] = designed as: ON switch for flavin mononucleotide, no ligand
[4] = ligand present: flavin mononucleotide, designed as: ON switch for flavin mononucleotide

| Sequence | apparent Kd [1] | apparent Kd [2] | apparent Kd [3] | apparent Kd [4] |
| --- | --- | --- | --- | --- |
| UCCUUAAGUUAGGAUAUCGAUUGCUAUAGCAGAUGAGAAGGAGCCACAUGAGGAUCACCCAUGUCCUCACCUAU | 180 nM | 214 nM | – | – |
| UCCUUCUGUUGAGGAUAUGUAAGACAGCGGCUGCUAUUGCGGCCCGCUGAUACAGAAGGCAACAUGAGGAUCACCCAUGUUCAA | 22.9 nM | 163 nM | – | – |
| UCCUUGUCCUGAGGAUAUCCGCGGUUCCCAAAAGGAGAAGGCAGGACAUGAGGAUCACCCAUGUACCCAGAACACGUGCAGAGU | 14.6 nM | 90.9 nM | – | – |
| UCGAUAAGGAGAGGAUAUGGACAUGAGGAUCACCCAUGUACAUGGGAAUAUAUUCUGAAUUUUUACUAGAAGGCUUACAUAAAU | 20.8 nM | 17.1 nM | – | – |
| UCGCUCCGUGUAGGAUAUCGCCGUUCUACUCGGCGAGAAGGACAUGAGGAUCACCCAUGUAUGUUAUUAUCACGUGUGGCGCGC | 18.5 nM | 29.5 nM | – | – |
| UCGCUGCGAGGAUAUACGUUUGCGCGCUUUCGUUUGCGCGUACAUGAGGAUCACCCAUGUAGAAGGCGCGCCGC | 15.9 nM | 15.9 nM | – | – |
| UCGGCGCGAGGAUAUACGUUUGCGCGUUUUCGUUUGCGCGUACAUGAGGAUCACCCAUGUAGAAGGCGCGCGGC | 13.1 nM | 13.4 nM | – | – |
| UCGGCGCGAGGAUAUACGUUUGCGCUUUUUCGUUUUUGCGUACAUGAGGAUCACCCAUGUAGAAGGCGCGCCGC | 15.6 nM | 23 nM | – | – |
| UCGGCGCGAGGAUAUACGUUUGCUCUUUUUCGUUUUUGUGUACAUGAGGAUCACCCAUGUAGAAGGCGCGCCGC | 17.9 nM | 63.7 nM | – | – |
| UCGGCGCGAGGAUAUGCGGUUUGUGCUUCGGGCCCUCGCGUACAUGAGGAUCACCCAUGUAGAAGGCGCGCCGC | 201 nM | 123 nM | – | – |
| UCGUAUACACAAGGAUAUCAAUGAUUUGUGGAUCCUACAUGAGGAUCACCCAUGUUUUUAUAUUGUGAGAAGGUGUAGUGUCUU | – | – | 507 nM | 684 nM |
| UCGUAUACACAAGGAUAUCAAUGGUUUGUAGAUCCUACAUGAGGAUCACCCAUGUUUUUAUAUUGUGAGAAGGUGUAGUGUCUU | – | – | 620 nM | 564 nM |
| UCGUAUACACAAGGAUAUCGAUGGCUUGUAGAUCCUACAUGAGGAUCACCCAUGUUUUUAUAUUGUGAGAAGGUGUAGUGUCUU | – | – | 1170 nM | 1910 nM |
| UCGUGAAGGACAGGAUAUGGACAUGAGGAUCACCCAUGUACAUGGGAAUGUAUACUGAAUUUGUACUAGAAGGGUUACAUAAAU | 29.9 nM | 20.6 nM | – | – |
| UCGUUGUCAGGAUAUCGUUAAUUUAAUUGUUUGUAUUAGUUCGAGAAGGGACAUGAGGAUCACCCAUGUUUGCU | 31 nM | 86.8 nM | – | – |
| UCUACAUAAAUUCAUCAAUACAGUAAGGAUAUGAGAUACAUGAGGAUCACCCAUGUGCAUGUGAAUUAGAAGGUACAAUUAACU | 14.4 nM | 12 nM | – | – |
| UCUAUGAAGAUUCGUCAAUACAGUUAGGAUAUGAGAUACAUGAGGAUCACCCAUGUGCAUGUGGAUUAGAAGGAACAAUUAUCU | 33.2 nM | 30.8 nM | – | – |
| UCUGGAGCAGGAUAUAUAUGACGUGCUUCGGCACGAAGAUCACAUGAGGAUCACCCAUGUAGAAGGGCUCCAGA | 109 nM | 946 nM | – | – |
| UCUUAUUGCAAGGAUAUGCAAUUUAUUUUUUAUGCAGAAGGUGCAACAUGAGGAUCACCCAUGUUUCCGGGCAU | 13.8 nM | 18.6 nM | – | – |
| UCUUUCCGGAAUAUAAGUUGACUUCAGGAUAUCACAUGAGGAUCACCCAUGUGAUGCUUUAUUGCUGAGAAGGGAAGUCAUACC | 11.7 nM | 38.6 nM | – | – |
| UCUUUGCUAUAUACAUGAGGAUCACCCAUGUCCACUGACAGACAGGAUAUCCUUAGAAACUAGCAGGAGAAGGGUCAGUCAUAC | – | – | 140 nM | 74.8 nM |
| UGAAACUACGAGAAGGACAUGUGGUCCUUCAGUUACAUGAGGAUCACCCAUGUAGGAUAUCGUAGUUUCAGGAUCGUGAGAUCU | 38.5 nM | 12.7 nM | – | – |
| UGAAAUAGAGGAUAUACAUGAGGAUCACCCAUGUGAUCCUCCGGAGUAGGCCGUUUAUGUAGAAGGCUGAUGAA | 48.9 nM | 48.3 nM | – | – |
| UGAAAUCAUGUAGGAUAUGCAUGGCGAAGCUACGCAGAAGGACAUGAGGAUCACCCAUGUUAUGGCUACCCAGUUCGGUGGCAA | 51.8 nM | 117 nM | – | – |
| UGAAAUCAUGUAGGAUAUGCAUGGCGAAGCUACGCAGAAGGACAUGAGGAUCACCCAUGUUCUAGCUACCGAGAACGGUGGCAA | 20.9 nM | 109 nM | – | – |
| UGAAAUCAUGUAGGAUAUGCAUGGCGCAGCUACGCAGAAGGACAUGAGGAUCACCCAUGUUAUAGCUACCCAGUUCGGUGGCAA | 30.6 nM | 173 nM | – | – |
| UGAAUCAAUACAGGAUAUGGUGACGCACAUGAGGAUCACCCAUGUCCGCAGCGUGCUCAGCACGCCCAGAAGGGUAUUGAUCCG | – | – | – | 84.8 nM |
| UGACCCAUGACAUGAGAUGACAUGAGGAUCACCCAUGUUUACAAGGAUAUGUUGAUGAAACAUCAACAGAAGGUGUAAUGGGCU | 29.8 nM | 158 nM | – | – |

| Sequence | apparent Kd [1] | apparent Kd [2] | apparent Kd [3] | apparent Kd [4] |
| --- | --- | --- | --- | --- |
| UGACUUAUAUAGAAGGGUAUGUGGGAAUUACAUGAGGAUCACCCAUGUUUUAUAGGAUAUGUAUAUAGUUUUUAAUCAAGUUUA | 46.3 nM | 37.7 nM | – | – |
| UGAGCCUCGUGAGGAUAUACAUGAGGAUCACCCAUGUAAAUGGAAGAACGGAGGAAACUCCGAAUGUAGAAGGCACGAGGCUCA | 145 nM | 773 nM | – | – |
| UGAGCCUCGUGAGGAUAUACAUGAGGAUCACCCAUGUAGUAAAGUGAACGGAGGAAACUCCGAAUGUAGAAGGCACGAGGCUCA | 13.2 nM | 85.8 nM | – | – |
| UGAGCGACCACAGGAUAUACUUGGGAAGACCGAGUAGAAGGGUGGAAGAGCGUGCAGUGACAUGAGGAUCACCCAUGUGGUUGU | – | – | 122 nM | 82.2 nM |
| UGAUAACAUGUAGGAUAUGCAGCAUUGACCACUGCAGAAGGACAUGAGGAUCACCCAUGUAGUUGUACUAUGGGAUCACGCAAU | 419 nM | 194 nM | – | – |
| UGAUAGGACAGAGGAUAUACAGAUAGGAUCUACUAUCAAACAGUCCUAACAUGAGGAUCACCCAUGUAGAAGGCUGUCCUAUCU | 20.9 nM | 79.2 nM | – | – |
| UGAUAGGACAGAGGAUAUACGUGCUAGAGAUACUAGCAAAAUUUCCUCACAUGAGGAUCACCCAUGUAGAAGGCUGUCCUAUCG | 17.6 nM | 453 nM | – | – |
| UGAUAGGACAGAGGAUAUACGUGCUAGAGAUACUAGCAAAUAAUCCUUACAUGAGGAUCACCCAUGUAGAAGGCUGUCCUAUCU | 19.3 nM | 47.4 nM | – | – |
| UGAUAGGACAGAGGAUAUGCCGAUAGGAUCUACUAUCGAAGAAUCCUCACAUGAGGAUCACCCAUGUAGAAGGCUGUCCUAUCU | 23 nM | 140 nM | – | – |
| UGAUAGGACAGAGGAUAUGCGUAUAGUUACCUCUACAUGAGGAUCACCCAUGUAGAAGGCUGUCCUAUCUAAGUCGGAAACGAC | 5.8 nM | 5.61 nM | – | – |
| UGAUAGGACAGAGGAUAUGCGUAUAGUUAUCUCUACAUGAGGAUCACCCAUGUAGAAGGCUGUCCUAUCUAAGUCGGAAACGAC | 5.35 nM | 5.22 nM | – | – |
| UGAUCGAGAGAUCUUAGAUUCUGGUAGGAUAUACAUUAUGUUUAAAAUACAUGAGGAUCACCCAUGUAGAAGGACUAGAGUCUA | 6.76 nM | 13.9 nM | – | – |
| UGAUCUAGCGGAGGAUAUACAUGAGGAUCACCCAUGUAGAUAUCAUGACCGUAGUCGUGUAUCGUGUAGAAGGCCGCUAGAUCU | 12.7 nM | 24 nM | – | – |
| UGAUGUAAAGAGAAGGGCUACUGGUUGAAACCUGCGGCCUCUGGAACAUGAGGAUCACCCAUGUAGCAGGAUAUCUUUGCGUCA | 169 nM | 31.4 nM | – | – |
| UGCAGCGUGCACAUGAGGAUCACCCAUGUGCCAGCGGACGCACAGGAUAUGCAAUCGUACGGCUAGCAGAAGGGUGGGUCUCAC | – | – | 13.5 nM | 7.13 nM |
| UGCAUGCUAGGAUAUACGGGACAUUAGGGUUUGUCGUGUGGACAUGAGGAUCACCCAUGUAGAAGGAGCGUGCU | 49.5 nM | 207 nM | – | – |
| UGCAUGUAUGAGAAGGCUAAUUUGGACAUUAUUUAUGAUGAUGUUUAGGUUAGAGGAUAUUGGGACAUGAGGAUCACCCAUGUA | 21.5 nM | 18 nM | – | – |
| UGCAUGUGAGGAUAUGUGUACUGUUUUUUGUUUAGAUGUACACAGAAGGCACAUGAGGAUCACCCAUGUAGUAC | 95.8 nM | 22.4 nM | – | – |
| UGCCGUUUAGGAUAUACAUGAGGAUCACCCAUGUGACACACAUAUUUUACAAAACCAUGUAGAAGGAAACGGCA | 104 nM | 512 nM | – | – |
| UGCGCCAGAGGAUAUCGGGCUCGCAACAUGAGGAUCACCCAUGUAGUAUGGUCUUAUUUUCGAGAAGGCUGUCGUU | 20.9 nM | 17.4 nM | – | – |
| UGCGUAUACGGAGGAUAUGUACAGGUCGCCGUACAUGAGGAUCACCCAUGUGCAGAAGGCCGUAGCGCUAAACUGGAUUGCAAU | 11.4 nM | 57.3 nM | – | – |
| UGCUAACUGUAGAAGGGUGACAUGAGGAUCACCCAUGUGCACGCGCGAUUUACGGCGCGCGUGCCACAGGAUAUACAGUCGAGU | – | – | 28.3 nM | 54.4 nM |
| UGCUACGUUUCGUAGCAGCUAGGUGAGGAUAUUCAAUUUUUCACAUGAGGAUCACCCAUGUAUGUGAAGAAGGCGCCUAGAAAC | – | – | 11.6 nM | 4.61 nM |
| UGCUACGUUUCGUAGCAGCUAGGUGAGGAUAUUCAAUUUUUCACAUGAGGAUCACCCAUGUAUGUGAAGAAGGCGCCUAGAAAU | – | – | 12.8 nM | 4.8 nM |
| UGCUAGUCAGGAUAUACGAACAUGUCGCCAGAUGUCAAGGUACAUGAGGAUCACCCAUGUAGAAGGGACUAGAA | 39.2 nM | 107 nM | – | – |
| UGGAGGUCAGGAUAUGCAUGGCGGGACUUGCGUCGUGGCGUGCAGAAGGGACAUGAGGAUCACCCAUGUGGAGU | 112 nM | 77.4 nM | – | – |
| UGGAUGGUAUGAGGAUAUGCGCGCGAAACGCGCGCAGAAGGCAUGUCAAUAGACAUGAGGAUCACCCAUGUAUUAUCCAUCCAC | – | – | 192 nM | 13 nM |
